Test results published in ChEMBL document CHEMBL4177771, “Endoplasmic Reticulum-Localized Two-Photon-Absorbing Boron Dipyrromethenes as Advanced Photosensitizers for Photodynamic Therapy” (J Med Chem, 2018).

How the values were obtained:
[1] = Drug uptake in endoplasmic reticulum of human HeLa cells at 2 uM after 2 hrs by ER-tracker green-based confocal microscopic method; assay type: ADME, subcellular
Summary of the method: (§1)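 Cells on glass-bottom dishes given 2 μM for 2 h or 4 μM for 4 h at 37 °C. After PBS washes, stained in HBSS with 0.2 μM ER-tracker or Mito-tracker green for 15 min at 37 °C. Confocal imaging: trackers excited at 488 nm, emission 500–570 nm; BODIPY excited at 633 nm, emission 650–760 nm.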

[2] = Drug uptake in lysosome of human HeLa cells at 2 uM after 2 hrs by […]-based confocal microscopic method; assay type: ADME, subcellular
[3] = Drug uptake in lysosome of human HepG2 cells at 2 uM after 2 hrs by […]-based confocal microscopic method; assay type: ADME, subcellular; conditions: hepg2, 2 h
[4] = Drug uptake in endoplasmic reticulum of human HepG2 cells at 2 uM after 2 hrs by ER-tracker green-based confocal microscopic method; assay type: ADME, subcellular; conditions: hepg2, 2 h; summary of the method: as §1
[5] = Drug uptake in mitochondria of human HeLa cells at 2 uM after 2 hrs by Mito-tracker green-based confocal microscopic method; assay type: ADME; summary of the method: as §1
[6] = Drug uptake in mitochondria of human HepG2 cells at 2 uM after 2 hrs by Mito-tracker green-based confocal microscopic method; assay type: ADME; conditions: hepg2, 2 h; summary of the method: as §1
[7] = Drug uptake in endoplasmic reticulum of human HeLa cells at 4 uM after 4 hrs by ER-tracker green-based confocal microscopic method; assay type: ADME, subcellular; summary of the method: as §1
[8] = Drug uptake in lysosome of human HeLa cells at 4 uM after 4 hrs by […]-based confocal microscopic method; assay type: ADME, subcellular
[9] = Drug uptake in endoplasmic reticulum of human HepG2 cells at 4 uM after 4 hrs by ER-tracker green-based confocal microscopic method; assay type: ADME, subcellular; conditions: hepg2, 4 h; summary of the method: as §1
[10] = Drug uptake in mitochondria of human HeLa cells at 4 uM after 4 hrs by Mito-tracker green-based confocal microscopic method; assay type: ADME; summary of the method: as §1
[11] = Drug uptake in mitochondria of human HepG2 cells at 4 uM after 4 hrs by Mito-tracker green-based confocal microscopic method; assay type: ADME; conditions: hepg2, 4 h; summary of the method: as §1
[12] = Drug uptake in lysosome of human HepG2 cells at 4 uM after 4 hrs by […]-based confocal microscopic method; assay type: ADME, subcellular; conditions: hepg2, 4 h

Measured: Drug uptake

CCOC(=O)COc1ccc(C2=C3C(C)=C(Br)C(/C=C/c4ccc(OCCOCCOCCOC)cc4)=[N+]3[B-](F)(F)n3c(/C=C/c4ccc(OCCOCCOCCOC)cc4)c(Br)c(C)c32)cc1
Not Active: [1] | [2] | [3] | [4] | [5] | [6]

CCOC(=O)COc1ccc(C2=C3C(C)=C(Br)C(/C=C/c4ccc5c(c4)c4ccccc4n5CCOCCOCCOC)=[N+]3[B-](F)(F)n3c(/C=C/c4ccc5c(c4)c4ccccc4n5CCOCCOCCOC)c(Br)c(C)c32)cc1
Not Active: [7] | [8] | [9] | [10] | [11] | [12]
